# Data as given in PubChem BioAssay AID720543 (The Scripps Research Institute Molecular Screening Center, 2013).
# Screen size: about 370,000 compounds; about 2,000 (0.54%) were called active.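 The calls were made as follows: active = inhibition exceeding the mean over every tested compound plus 3 SD (cut at about 30% in these data); inactive = the rest.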 The entries come from a sample that favours actives as a whole.
# Biological target: (Lyso)-N-acylphosphatidylethanolamine lipase (Mus musculus) (UniProt Q8VD66)
# Sequence (Q8VD66 whole entry, looked up): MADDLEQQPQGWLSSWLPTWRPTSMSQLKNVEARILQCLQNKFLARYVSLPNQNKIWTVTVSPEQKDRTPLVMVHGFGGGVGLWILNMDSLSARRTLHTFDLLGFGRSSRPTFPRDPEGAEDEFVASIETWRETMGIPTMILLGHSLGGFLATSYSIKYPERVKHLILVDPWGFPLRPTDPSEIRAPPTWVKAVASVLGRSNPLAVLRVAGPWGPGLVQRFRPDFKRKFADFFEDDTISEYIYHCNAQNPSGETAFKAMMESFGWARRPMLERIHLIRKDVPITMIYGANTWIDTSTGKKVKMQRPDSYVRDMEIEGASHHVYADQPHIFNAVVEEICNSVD
# Assay: mouse ABHD4 hydrolase activity blockers – biochemical, fluorescence polarization, primary screen (AID 720543);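 also: 0% = plate median of compound wells and 100% = S159A mutant with DMSO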
# Conditions: purified mABHD4, FP-Rh probe fluorescence polarization; at 8.92 µM; stronger effect = higher value
# In short: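 System: mouse ABHD4 enzyme, wild type / Medium: HEPES pH 7.0, NaCl, Pluronic buffer / Reagent: FP-Rh activity-based fluorescent probe / Control set: S159A mutant high control, sample median low control / Detection: fluorescence polarization with parallel and perpendicular emission, 525/598 nm / Schedule: 45 min + 60 min at 25 °C / Compound dosing: 8.92 µM, single dose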
row,SMILES,inhibition
1,COc1ccc(C)cc1NC(=S)Nc1ccccc1SC,-1.16% (inactive)
2,O=C(NNc1c2ccccc2nc2ccccc12)c1cc2ccccc2cc1O,31.3% (active)
3,CN1C(=O)c2cc(NS(C)(=O)=O)ccc2OC[C@@H]2O[C@@H](CC(=O)NCc3ccc(-c4ccccc4)cc3)CC[C@H]21,3.8% (inactive)
4,CCOC(=O)[C@]12CCCC3=C1N(CCC3)C(=O)[C@@H](CC(=O)NCc1cccs1)C2,-5.06% (inactive)
5,O=C(NNC(=S)Nc1ccccc1)c1cccc(S(=O)(=O)N2CCOCC2)c1,1.73% (inactive)
6,Cc1ccc(C)c(NC(=O)NNC(=O)c2ccc3ccccc3c2O)c1,8.45% (inactive)
7,CCOc1[nH]n(-c2ccc(Cl)cc2)c(=O)c1C=Nc1ccc(O)cc1,37.3% (active)
8,Cc1ccc(Nc2ccccc2N)cc1,28.9% (inactive)
9,CCOC(=O)C1CCN(C(=O)C(C)(C)NC(=O)Nc2ccccc2Cl)CC1,-3.65% (inactive)
10,O=C(Nn1c(SCc2ccc([N+](=O)[O-])cc2)nc2ccccc2c1=O)c1ccc(F)cc1,-52.4% (inactive)
11,CCOC(=O)C1CCN(C(=O)C2(NC(=O)Nc3cccc(F)c3)CCCCC2)CC1,-0.97% (inactive)
12,O=C(COc1ccc(Cl)cc1)NCCSc1ccccc1,-6.3% (inactive)
13,CCN(CC)CCCC(C)n1c2nc(=O)[nH]c(=O)c-2nc2cc(Cl)ccc21 (centres undefined),29.5% (active)
14,Nc1[nH]c(C(=O)c2ccc(Br)cc2)c(-c2ccc3c(c2)OCO3)c1C(=O)NCCc1c[nH]c2ccccc12,48.9% (active)
15,CN1CCN(C(=O)c2cnn(-c3ccccc3)c2NC(=O)c2ccc([N+](=O)[O-])cc2)CC1,-2.86% (inactive)
16,Nc1[nH]c(C(=O)c2ccccc2)c(-c2ccncc2)c1C(=O)NCc1cccc2ccccc12,-0.51% (inactive)
17,CC(CNc1ccc([N+](=O)[O-])c2cccnc12)Nc1c([N+](=O)[O-])cc(C(F)(F)F)cc1[N+](=O)[O-] (centres undefined),3.66% (inactive)
18,Nn1c(SCC(=O)N2c3ccccc3Sc3ccccc32)nnc1-c1n[nH]c2c1CCC2,-15.8% (inactive)
19,O=C(OCC#CCSc1nnc(-c2ccco2)o1)c1ccc(F)cc1,-9.72% (inactive)
20,COc1ccccc1C1=Nc2cccc3cccc(c23)N1,56.6% (active)
21,COc1cccc(CNC(=O)[C@H]2CCCN2C(=O)[C@H]2CCCN2C(=O)c2cc(F)cc(F)c2)c1,1.83% (inactive)

row,SMILES,inhibition
1,COc1ccc(C)cc1NC(=O)c1[nH]c(C)c(C(C)=O)c1C,-2.22% (inactive)
2,CC(C)NC(=O)/C(C#N)=C\c1ccc(N(C)C)c(Br)c1,3.76% (inactive)
3,CCOC(=O)[C@H]1[C@H]2COc3ccc(Cl)cc3[C@@H]2N2C(=O)c3cc(C)ccc3NC(=O)[C@@]12C,2.18% (inactive)
4,CC1CN(Cc2nc3c(c(=O)n(C)c(=O)n3C)n2Cc2cccc(Cl)c2)CC(C)O1 (centres undefined),4.39% (inactive)
5,COc1ccc(Br)cc1CN(C)CC(=O)Nc1cc(Cl)cc(Cl)c1,6.47% (inactive)
6,CCC1(CC)NC(=O)N(CC(=O)OCC(=O)Nc2ccc(C(F)(F)F)cc2)C1=O,-3.48% (inactive)
7,CCOC(=O)[C@H]1Nc2ccc(Cl)cc2[C@@H]2[C@H]1C1CC(c3ccccc31)N2C(=O)OCc1ccccc1 (some centres undefined),46.2% (active)
8,O=C1CC[C@@]23CCCN2C(=O)CCC[C@H]3[C@H]1Cc1ccccc1,-0.8% (inactive)
9,CCOc1cc(/C=C2/N=C(c3ccc(C(C)(C)C)cc3)OC2=O)cc(Cl)c1OS(C)(=O)=O,37.3% (active)
10,COCC(=O)Nc1c(C(=O)N2CCCC2)oc2ccccc12,-0.25% (inactive)
11,CC/C(=C(/c1ccccc1)c1ccc(OCC[N+](C)(C)C)cc1)c1ccccc1,30% (active)
12,Cc1c(CC(=O)N2CCN(C(=O)C3COc4ccccc4O3)CC2)c(=O)oc2c(O)c(O)ccc12 (centres undefined),31.1% (active)
13,COC(=O)C1CN(CC(C)C)CCS(=O)(=O)N1Cc1ccc(F)cc1 (centres undefined),0.68% (inactive)
14,CCCOc1cccc(C(=O)Nc2nnn(CCC)n2)c1,7.16% (inactive)
15,CC1CCN(c2ccc(C(=O)O)cc2NS(=O)(=O)c2ccc(Br)s2)CC1,40.3% (active)
16,O=C(COC(=O)c1ncc(Cl)c(Cl)c1Cl)NC1CCS(=O)(=O)C1 (centres undefined),2.44% (inactive)
17,COCCCNC(NC(=O)c1ccc(C)cc1)C(Cl)(Cl)Cl (centres undefined),-5.04% (inactive)
18,COCCCn1c(SCC(=O)Nc2oc(C)c3c(C)n[nH]c(=O)c23)nc2sc3c(c2c1=O)CCC3,-0.16% (inactive)
19,CN(C)CC(=O)N[C@@H]1C[C@@H]2O[C@H](CO)CC[C@@H]2O[C@@H]1CCc1ccc(C#Cc2ccccc2)cc1,3.38% (inactive)
20,CCOC(=O)CSc1nnc(CNC(=O)c2ccco2)n1-c1ccc(F)cc1,0.65% (inactive)
21,Cc1ccc(S(=O)(=O)/N=S(\C)C(C)C)cc1 (centres undefined),-2.12% (inactive)

row,SMILES,inhibition
1,COC(=O)c1c(-c2ccc(OC)cc2)c2c(c3c4cc(OC)ccc4n(S(=O)(=O)c4ccc(F)cc4)c13)C(=O)N(C)C2,-0.06% (inactive)
2,CCOCCCNC(=O)C(NC(=O)c1ccccc1O)c1ccccc1 (centres undefined),-0.7% (inactive)
3,COc1cccc2c(C)c(C(=O)O)[nH]c12,35.9% (active)
4,Cc1[nH]nc2c1C(c1ccc(Br)cc1)NC2=O (centres undefined),7.99% (inactive)
5,Cc1nn(C)cc1N1C(=O)c2cccc3c(N)ccc(c23)C1=O,35.3% (active)
6,CC(C)C(=O)N1c2ccccc2NC2=C(C(=O)CCC2)C1c1ccc(N(C)C)cc1 (centres undefined),7.43% (inactive)
7,O=Nc1c(O)cc(O)c2ccccc12,55.7% (active)
8,CNC(=S)NNC(=O)c1oc2nc(-c3ccccc3)cc(-c3ccco3)c2c1N,37.3% (active)
9,N#Cc1ccc(OC[C@@H](O)CN2CCC(C(O)(c3ccccc3)c3ccccc3)CC2)c(F)c1,3.13% (inactive)
10,CCOCCOCCC(C(=O)O)P(=O)(c1ccccc1)c1ccccc1 (centres undefined),4.54% (inactive)
11,OC(c1ccccc1)(c1ccccc1)C1CCN(CCCOc2ccc(-c3ccsc3)cc2)CC1,13.8% (inactive)
12,C=CCN1C(=O)[C@@H](CC(=O)NCCCOCCCC)[C@]2(C(=O)OCC)CCCCC/C=C/12,-1.53% (inactive)
13,CCOC(=O)C1=C(C)NC(SC)=NC1c1ccccc1 (centres undefined),4.01% (inactive)
14,Cc1nccc(-c2ccc(-n3c(C)ccc3C)cc2)n1,-7.18% (inactive)
15,CN1C(=O)c2cccc3c(N)ccc(c23)C1=O,32.9% (active)
16,CC(NC(=O)CCCC1CCCCC1)c1ccc(S(N)(=O)=O)cc1 (centres undefined),-16% (inactive)
17,COc1cc(/C=C/C(=O)O)cc(S(=O)(=O)Nc2ccccc2C(=O)NCCc2ccccc2)c1OC,6.19% (inactive)
18,COCCn1c(N)c(NCc2ccccc2)c(=O)[nH]c1=O,7.29% (inactive)
19,CCc1c(C)nc2c(OC)cccc2c1Cl,0.48% (inactive)
20,Cc1ccc(-c2nc(C3CCCN(S(=O)(=O)c4ccc(Br)s4)C3)no2)cc1 (centres undefined),7.38% (inactive)
21,O=C1C=CC(=O)N1c1ccc(N2CCCCC2)cc1,40.5% (active)

row,SMILES,inhibition
1,Fc1cccc(Cc2noc(CN3CCN(c4cnccn4)CC3)n2)c1,-0.5% (inactive)
2,Cc1cccc(-n2cnc(C(=O)NNC(=S)Nc3ccccc3)c2)n1,43.3% (active)
3,Cc1ccc(OCCOCCOc2ccc(Br)cc2/C=N\NC(=O)c2ccncc2)cc1,-84.8% (inactive)
4,O=[N+]([O-])c1cc(S(=O)(=O)Nc2cccc(Cl)c2)ccc1N=Nc1c(O)[nH]c2ccccc12,7.74% (inactive)
5,Cc1cccc(N2CCN(Cc3nc(C4CC4)no3)CC2)n1,53.8% (active)
6,CN(C)c1ccc(N/C=C/C(=O)C(F)(F)F)cc1,49.4% (active)
7,Cc1cc(C(=O)COc2ccccc2[N+](=O)[O-])c(C)n1-c1cccc(S(=O)(=O)N2CCOCC2)c1,-5.94% (inactive)
8,CC1(C)OC(=O)C(=CNC(CO)C(=O)O)C(=O)O1 (centres undefined),5.15% (inactive)
9,Oc1c(Cl)cc(Cl)c(Cl)c1Cc1c(O)c(Cl)cc(Cl)c1Cl,-117% (inactive)
10,CC(=O)Nc1ccc(NC(=O)c2ccc3c(c2)C(=O)N(c2ccccc2C)C3=O)cc1,-1.82% (inactive)
11,CCn1c(=O)n2n(c1=O)[C@@]1(C=C3CCCC[C@H]32)N=C(NC(=O)c2ccccc2)N(Cc2ccccc2)[C@H]1Cc1ccccc1,5.91% (inactive)
12,O=C(N[C@@H]1C/C=C\C[C@@H](CC(=O)N(CCO)Cc2ccccc2)C(=O)N[C@H](Cc2ccccc2)COC1=O)OCC1c2ccccc2-c2ccccc21,7.4% (inactive)
13,Cc1cccnc1C(NC(=O)C1CCN(Cc2ccc(Cl)c(Cl)c2)CC1)c1ccc(Cl)cc1 (centres undefined),-1.83% (inactive)
14,COC(=O)C(C)N(C#N)c1nc(C)nc(C)n1 (centres undefined),-1.89% (inactive)
15,O=[N+]([O-])/C=C/c1ccc2c(ccn2Cc2ccccc2)c1,-15% (inactive)
16,N#C/C(=C\c1ccc(O)c(O)c1)C(=O)NCc1ccccc1,47% (active)
17,Cc1cccc(NC(=O)C[C@H]2CC[C@H]3[C@@H](COc4ccc(NC(=O)Nc5ccccc5)cc4C(=O)N3C)O2)c1,7.9% (inactive)
18,CC(=O)N1N=C(c2ccncc2)OC1(Cc1ccccc1)Cc1ccccc1,-3.49% (inactive)
19,Fc1ccc2nc(COCc3nc4ccc(F)cc4[nH]3)[nH]c2c1,-7.17% (inactive)
20,O=C(CSc1nc2c(c(=O)[nH]1)CCCC2)N1CCCCC1,0.85% (inactive)
21,CCOc1cc(C(=O)N2CCc3cc(OC)c(OC)cc3C2)ccc1OC(F)F,-1.64% (inactive)
